We go through ten molecules from ChEMBL document CHEMBL1132193, “Fluorescent pseudo-peptide linear vasopressin antagonists: design, synthesis, and applications” (J Med Chem, 1999).

Assay [1] deals with T1, Oxytocin receptor (Homo sapiens, UniProt P30559).
T1 sequence (P30559 whole entry): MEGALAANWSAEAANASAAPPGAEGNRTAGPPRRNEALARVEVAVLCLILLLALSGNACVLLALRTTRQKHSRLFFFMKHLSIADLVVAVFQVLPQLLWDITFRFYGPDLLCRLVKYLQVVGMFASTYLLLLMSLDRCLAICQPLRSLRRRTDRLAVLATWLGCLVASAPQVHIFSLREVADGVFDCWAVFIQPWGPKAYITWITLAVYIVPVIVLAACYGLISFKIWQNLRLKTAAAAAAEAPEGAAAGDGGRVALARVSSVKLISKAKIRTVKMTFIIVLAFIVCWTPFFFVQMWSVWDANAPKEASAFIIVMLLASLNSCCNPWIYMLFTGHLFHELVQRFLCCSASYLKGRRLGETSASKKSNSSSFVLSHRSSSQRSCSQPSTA
The experiment in a line: The inhibition constant (Ki(nM)) by displacement of [125I]- HO-LVA radiolabeled ligand using membranes of CHO cells of human Oxytocin receptor. In kind it is cell membranes.

In assay [2] the target is T2, Vasopressin V1b receptor (Homo sapiens, UniProt P47901).
T2 sequence (P47901 whole entry): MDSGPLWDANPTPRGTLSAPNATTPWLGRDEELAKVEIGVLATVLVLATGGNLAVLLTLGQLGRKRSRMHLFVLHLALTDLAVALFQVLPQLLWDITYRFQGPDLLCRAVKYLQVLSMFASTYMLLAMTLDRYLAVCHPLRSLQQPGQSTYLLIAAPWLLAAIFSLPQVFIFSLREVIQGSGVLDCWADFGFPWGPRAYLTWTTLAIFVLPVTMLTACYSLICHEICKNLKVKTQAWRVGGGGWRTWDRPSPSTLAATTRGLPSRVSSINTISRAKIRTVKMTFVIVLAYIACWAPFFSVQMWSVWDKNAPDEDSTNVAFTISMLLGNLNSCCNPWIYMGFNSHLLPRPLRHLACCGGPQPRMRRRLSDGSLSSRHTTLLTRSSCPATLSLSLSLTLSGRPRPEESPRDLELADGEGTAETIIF
Description: The inhibition constant (Ki(nM)) by displacement of [125I]- HO-LVA radiolabeled ligand using membranes of CHO cells of human Vasopressin V1b receptor. In kind it is cell membranes. An outline of the steps:
(§1)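 Human V1b receptor in CHO cell membranes; competition against 1 nM [125I]HO-LVA. Membranes at 0.5–1 μg protein/assay, 1 h at 30 °C. Competitor spanned 1 pM to 10 μM; nonspecific binding with 1 μM unlabeled ligand. Ki = IC50/(1+[*L]/Kd) by nonlinear least-squares fit, ≥3 assays in triplicate.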

Assay [3] has as its target T3, Vasopressin V2 receptor (Homo sapiens, UniProt P30518). The experiment in a line: The inhibition constant (Ki(nM)) by displacement of [125I]- HO-LVA radiolabeled ligand using membranes of CHO cells of human Vasopressin V2 receptor. In kind it is cell membranes. In general terms: In a radioligand displacement assay an active substance lowers the binding of a labelled ligand.

Assay [4] concerns the target Vasopressin V1a receptor (Homo sapiens, UniProt P37288). The experiment in a line: Displacement of [125I]- HO-LVA from human Vasopressin V1a receptor in membranes of CHO cells. In kind it is cell membranes. The essentials: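 CHO membranes expressing human V1a receptor (0.5–1 μg protein/assay), 50–70 pM [125I]HO-LVA. Incubated 1 h at 30 °C, equilibrium by 30 min. Competitor 1 pM to 10 μM; 1 μM unlabeled ligand defined nonspecific binding. Ki = IC50/(1+[*L]/Kd), nonlinear least-squares; at least three assays in triplicate.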

The target in assay [5] is T2, Vasopressin V1b receptor. Description: Compound was tested for its ability to displace [125I]- HO-LVA ligand from human Vasopressin V1b receptor in the membranes of CHO cells. In kind it is cell membranes. The essentials:
as §1

Assay [6] deals with T3, Vasopressin V2 receptor. Description: Compound was tested for its ability to of [125I]- HO-LVA radiolabeled ligand using membranes of CHO cells of human Vasopressin V2 receptor. In kind it is cell-based.

Structures are written as SMILES. Where a SMILES comes first, the peptide text is derived from it. [ ]: non-standard residue; d: D form. The star is where a group is joined. X1 = O=C(Cc1ccc(O)cc1)*

Chain of Vasopressin V1a receptor (P37288 whole entry): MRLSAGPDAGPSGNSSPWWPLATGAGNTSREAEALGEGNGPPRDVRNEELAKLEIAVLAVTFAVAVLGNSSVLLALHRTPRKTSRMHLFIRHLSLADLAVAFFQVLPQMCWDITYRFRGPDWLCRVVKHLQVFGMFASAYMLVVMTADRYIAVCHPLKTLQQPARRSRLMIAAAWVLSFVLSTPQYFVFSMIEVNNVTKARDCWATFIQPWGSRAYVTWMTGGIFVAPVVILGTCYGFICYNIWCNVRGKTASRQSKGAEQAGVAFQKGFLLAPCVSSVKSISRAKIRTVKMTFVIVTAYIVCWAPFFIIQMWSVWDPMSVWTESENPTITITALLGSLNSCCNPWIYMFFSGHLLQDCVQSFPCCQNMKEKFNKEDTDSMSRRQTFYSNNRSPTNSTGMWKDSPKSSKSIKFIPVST
T3 sequence (P30518 whole entry): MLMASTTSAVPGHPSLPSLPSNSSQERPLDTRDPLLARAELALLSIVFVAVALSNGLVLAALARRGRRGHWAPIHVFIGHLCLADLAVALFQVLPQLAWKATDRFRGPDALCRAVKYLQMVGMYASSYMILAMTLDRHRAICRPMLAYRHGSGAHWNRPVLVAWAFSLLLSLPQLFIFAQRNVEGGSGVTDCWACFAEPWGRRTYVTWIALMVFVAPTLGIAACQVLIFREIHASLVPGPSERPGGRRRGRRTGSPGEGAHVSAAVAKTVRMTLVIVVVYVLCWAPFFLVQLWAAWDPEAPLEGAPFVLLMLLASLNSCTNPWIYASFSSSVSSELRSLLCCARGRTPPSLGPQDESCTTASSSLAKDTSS

Turning to `COc1ccc(C[C@@H](NC(=O)Cc2ccccc2)C(=O)N[C@@H](Cc2ccccc2)C(=O)N[C@@H](CCC(N)=O)C(=O)N[C@@H](CC(N)=O)C(=O)N[C@@H](CCCN=C(N)N)C(=O)N2CCC[C@H]2C(=O)N[C@@H](CCCN=C(N)N)C(N)=O)cc1`, the inhibitory constant (Ki) stood at 1.1 nM in assay [1] (cho), 9.4 nM in assay [2] (cho), 282 nM in assay [3] (cho) and 0.8 nM in assay [4] (cho).

Regarding `COc1ccc(C[C@@H](NC(=O)CCc2ccc(O)cc2)C(=O)N[C@@H](Cc2ccccc2)C(=O)N[C@@H](CCC(N)=O)C(=O)N[C@@H](CC(N)=O)C(=O)N[C@@H](CCCCNC(=O)c2ccc3c(c2)C2(OC3=O)c3ccc(N(C)C)cc3Oc3cc(N(C)C)ccc32)C(=O)N2CCC[C@H]2C(=O)N[C@@H](CCCNC(=N)N)C(N)=O)cc1`, in assay [4], the affinity, expressed as Ki, was 3.3 nM.

In the case of `COc1ccc(C[C@@H](NC(=O)CCc2ccc(O)cc2)C(=O)N[C@@H](Cc2ccccc2)C(=O)N[C@@H](CCC(N)=O)C(=O)N[C@@H](CC(N)=O)C(=O)N[C@@H](CCCCNC(=O)c2ccc3c(c2)C(=O)OC32c3ccc(N(C)C)cc3Oc3cc(N(C)C)ccc32)C(=O)N2CCC[C@H]2C(=O)N[C@@H](CCCNC(=N)N)C(N)=O)cc1`, the Ki in assay [4] came to 1.3 nM.

In turn, `CCN(CC)c1ccc2c(-c3ccccc3C(=O)N[C@H](Cc3ccc(OC)cc3)C(=O)N[C@@H](Cc3ccccc3)C(=O)N[C@@H](CCC(N)=O)C(=O)N[C@@H](CC(N)=O)C(=O)N[C@@H](CCCNC(=N)N)C(=O)N3CCC[C@H]3C(=O)N[C@@H](CCCNC(=N)N)C(=O)N[C@@H](Cc3ccc(O)cc3)C(N)=O)c3ccc(=[N+](CC)CC)cc-3oc2c1` had a Ki in assay [4] (cho) greater than 500 nM.

Consider `COc1ccc(C[C@@H](NC(=O)CCc2ccc(O)cc2)C(=O)N[C@@H](Cc2ccccc2)C(=O)N[C@@H](CCC(N)=O)C(=O)N[C@@H](CC(N)=O)C(=O)N[C@@H](CCCCNC(=O)c2ccc3c(c2)C(=O)OC32c3ccc(O)cc3Oc3cc(O)ccc32)C(=O)N2CCC[C@H]2C(=O)N[C@@H](CCCNC(=N)N)C(N)=O)cc1`, for which the Ki in assay [4] turned out to be 5.6 nM.

With `COc1ccc(C[C@@H](NC(=O)CCc2ccc(O)cc2)C(=O)N[C@@H](Cc2ccccc2)C(=O)N[C@@H](CCC(N)=O)C(=O)N[C@@H](CC(N)=O)C(=O)N[C@@H](CCCNC(=N)N)C(=O)N2CCC[C@H]2C(=O)N[C@@H](CCCCNC(=O)c2ccc3c(c2)C(=O)OC32c3ccc(O)cc3Oc3cc(O)ccc32)C(N)=O)cc1`, the Ki in assay [1] was determined as 1.6 nM; in assay [2], 142 nM; in assay [3], 9200 nM; in assay [4] it was 0.17 nM.

In turn, `COc1ccc(C[C@@H](NC(=O)CCc2ccc(O)cc2)C(=O)N[C@@H](Cc2ccccc2)C(=O)N[C@@H](CCC(N)=O)C(=O)N[C@@H](CC(N)=O)C(=O)N[C@@H](CCCNC(=N)N)C(=O)N2CCC[C@H]2C(=O)N[C@@H](CCCCNC(=O)c2ccc3c(c2)C2(OC3=O)c3ccc(O)cc3Oc3cc(O)ccc32)C(N)=O)cc1` displayed a Ki in assay [4] of 0.23 nM.

`COc1ccc(C[C@@H](NC(=O)CCc2ccc(O)cc2)C(=O)N[C@@H](Cc2ccccc2)C(=O)N[C@@H](CCC(N)=O)C(=O)N[C@@H](CC(N)=O)C(=O)N[C@@H](CCCNC(=N)N)C(=O)N2CCC[C@H]2C(=O)N[C@@H](CCCCNC(=O)c2ccc3c(c2)C2(OC3=O)c3ccc(N(C)C)cc3Oc3cc(N(C)C)ccc32)C(N)=O)cc1` registered an inhibition constant (Ki) in assay [4] of 0.17 nM.

Regarding `COc1ccc(C[C@@H](NC(=O)CCc2ccc(O)cc2)C(=O)N[C@@H](Cc2ccccc2)C(=O)N[C@@H](CCC(N)=O)C(=O)N[C@@H](CC(N)=O)C(=O)N[C@@H](CCCNC(=N)N)C(=O)N2CCC[C@H]2C(=O)N[C@@H](CCCCNC(=O)c2ccc3c(c2)C(=O)OC32c3ccc(N(C)C)cc3Oc3cc(N(C)C)ccc32)C(N)=O)cc1`, the inhibition constant (Ki) in assay [1] came out at 1.2 nM; in assay [2], 27 nM; in assay [3], 7500 nM; in assay [4] it was 0.07 nM.

Take `COc1ccc(C[C@@H](NC(=O)Cc2ccc(O)cc2)C(=O)N[C@@H](Cc2ccccc2)C(=O)N[C@@H](CCC(N)=O)C(=O)N[C@@H](CC(N)=O)C(=O)N[C@@H](CCCN=C(N)N)C(=O)N2CCC[C@H]2C(=O)N[C@@H](CCCN=C(N)N)C(N)=O)cc1` (X1-[dY](Me)FQNRPR-NH2): the inhibition constant (Ki) in assay [1] stood at 2.7 nM; in assay [5], 5.9 nM; in assay [4] it was 0.08 nM; in assay [6], 137 nM.

Usually Ki stands for a measure of affinity in units of concentration, obtained from inhibition or displacement.
